Columns and labels:
[1] = molecular target: Delta-type opioid receptor (Homo sapiens) (UniProt P41143); settings: CHO
[2] = molecular target: Kappa-type opioid receptor (Homo sapiens) (UniProt P41145); settings: CHO
[3] = molecular target: Mu-type opioid receptor (Homo sapiens) (UniProt P35372); settings: CHO
[4] = molecular target: Mu-type opioid receptor (Rattus norvegicus, UniProt P33535); experiment: Ability to displace [3H]DAMGO from Opioid receptor mu 1 of rat brain; type: tissue-based
Outline: (§1)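 Radioligand displacement binding giving Ki values. Rat brain tissue was used for the μ site (tritiated μ-selective ligand) and the δ site ([3H]DADLE, δ-selective). Guinea pig brain tissue was used for the κ site ([3H]U69,593, a κ-selective agonist).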

[5] = molecular target: Kappa-type opioid receptor (Cavia porcellus, UniProt P41144); experiment: Ability to displace [3H]U-69593 from Opioid receptor kappa 1 of guinea pig brain
Outline: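 Competitive radioligand binding in guinea pig brain tissue, using tritiated U69,593, a κ-selective agonist, as the displaced ligand. Affinity is reported as Ki.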

[6] = molecular target: Delta-type opioid receptor (Rattus norvegicus, UniProt P33533); experiment: Ability to displace [3H]DADLE from Opioid receptor delta 1 of rat brain; type: tissue-based
Outline: as §1

[7] = molecular target: Opioid receptors; delta & kappa (Homo sapiens) (UniProt P41145+P41143); experiment: Selectivity ratio of Ki at delta opioid receptor to Ki at kappa opioid receptor; type: protein assay
[8] = molecular target: Opioid receptors; mu & delta (Homo sapiens) (UniProt P41143+P35372); experiment: Selectivity ratio of Ki at mu opioid receptor to Ki at kappa opioid receptor; type: protein assay
Chain of Opioid receptors; mu & delta (Homo sapiens) (P35372 whole entry, looked up): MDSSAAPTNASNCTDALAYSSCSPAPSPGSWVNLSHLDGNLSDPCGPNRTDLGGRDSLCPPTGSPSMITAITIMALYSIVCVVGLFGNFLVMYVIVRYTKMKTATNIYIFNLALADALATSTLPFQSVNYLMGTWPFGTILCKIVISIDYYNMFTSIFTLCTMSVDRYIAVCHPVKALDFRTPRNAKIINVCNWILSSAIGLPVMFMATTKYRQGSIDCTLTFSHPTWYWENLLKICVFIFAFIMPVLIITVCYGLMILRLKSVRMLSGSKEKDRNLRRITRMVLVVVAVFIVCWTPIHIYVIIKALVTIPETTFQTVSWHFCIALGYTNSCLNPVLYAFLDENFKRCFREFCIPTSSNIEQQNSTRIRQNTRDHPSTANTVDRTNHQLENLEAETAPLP
Chain of Opioid receptors; mu & delta (Homo sapiens) (P41143 whole entry, looked up): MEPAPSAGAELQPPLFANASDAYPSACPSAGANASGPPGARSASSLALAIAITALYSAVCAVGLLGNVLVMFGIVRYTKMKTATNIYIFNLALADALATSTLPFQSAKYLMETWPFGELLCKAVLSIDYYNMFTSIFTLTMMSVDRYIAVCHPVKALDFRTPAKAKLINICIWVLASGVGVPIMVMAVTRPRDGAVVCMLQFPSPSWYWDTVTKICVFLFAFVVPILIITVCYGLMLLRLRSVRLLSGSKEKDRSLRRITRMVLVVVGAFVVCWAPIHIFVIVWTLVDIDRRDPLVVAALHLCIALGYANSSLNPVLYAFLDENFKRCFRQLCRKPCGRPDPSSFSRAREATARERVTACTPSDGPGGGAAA

Chain of Delta-type opioid receptor (P33533 whole entry): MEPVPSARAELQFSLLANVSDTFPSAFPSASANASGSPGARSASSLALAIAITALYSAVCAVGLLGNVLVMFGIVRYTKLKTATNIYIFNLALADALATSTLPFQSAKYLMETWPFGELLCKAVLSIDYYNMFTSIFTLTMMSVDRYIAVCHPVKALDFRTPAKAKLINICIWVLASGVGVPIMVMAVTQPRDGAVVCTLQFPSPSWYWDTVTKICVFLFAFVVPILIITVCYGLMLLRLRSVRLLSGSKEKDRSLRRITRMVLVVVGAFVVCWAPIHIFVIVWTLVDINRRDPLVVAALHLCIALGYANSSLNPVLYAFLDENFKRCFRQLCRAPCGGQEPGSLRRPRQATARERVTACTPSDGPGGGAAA
Chain of Opioid receptors; delta & kappa (Homo sapiens) (P41143 whole entry, looked up): as the sequence (P41143 whole entry, looked up) above
Chain of Opioid receptors; delta & kappa (Homo sapiens) (P41145 whole entry, looked up): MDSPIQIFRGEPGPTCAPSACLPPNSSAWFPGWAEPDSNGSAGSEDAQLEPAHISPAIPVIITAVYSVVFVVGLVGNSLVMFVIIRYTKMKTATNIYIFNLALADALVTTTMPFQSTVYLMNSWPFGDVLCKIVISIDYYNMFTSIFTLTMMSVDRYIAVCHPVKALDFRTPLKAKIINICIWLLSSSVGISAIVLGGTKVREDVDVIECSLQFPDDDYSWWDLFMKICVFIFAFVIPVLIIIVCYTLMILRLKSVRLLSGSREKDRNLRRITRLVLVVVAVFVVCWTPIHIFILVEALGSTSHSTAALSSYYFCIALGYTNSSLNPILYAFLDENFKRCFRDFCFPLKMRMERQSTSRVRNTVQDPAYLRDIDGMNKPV
Chain of Kappa-type opioid receptor (P41144 whole entry): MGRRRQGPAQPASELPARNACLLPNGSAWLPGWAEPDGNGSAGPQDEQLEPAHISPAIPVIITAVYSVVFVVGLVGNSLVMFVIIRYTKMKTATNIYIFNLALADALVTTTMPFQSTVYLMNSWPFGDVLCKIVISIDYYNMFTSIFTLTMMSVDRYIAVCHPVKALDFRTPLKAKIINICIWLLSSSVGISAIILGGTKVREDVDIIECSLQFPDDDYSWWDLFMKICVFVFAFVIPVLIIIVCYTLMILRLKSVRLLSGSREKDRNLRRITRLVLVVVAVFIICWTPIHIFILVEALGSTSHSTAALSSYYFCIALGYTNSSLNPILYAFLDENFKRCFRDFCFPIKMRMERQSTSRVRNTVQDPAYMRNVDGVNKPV
Chain of Mu-type opioid receptor (P33535 whole entry): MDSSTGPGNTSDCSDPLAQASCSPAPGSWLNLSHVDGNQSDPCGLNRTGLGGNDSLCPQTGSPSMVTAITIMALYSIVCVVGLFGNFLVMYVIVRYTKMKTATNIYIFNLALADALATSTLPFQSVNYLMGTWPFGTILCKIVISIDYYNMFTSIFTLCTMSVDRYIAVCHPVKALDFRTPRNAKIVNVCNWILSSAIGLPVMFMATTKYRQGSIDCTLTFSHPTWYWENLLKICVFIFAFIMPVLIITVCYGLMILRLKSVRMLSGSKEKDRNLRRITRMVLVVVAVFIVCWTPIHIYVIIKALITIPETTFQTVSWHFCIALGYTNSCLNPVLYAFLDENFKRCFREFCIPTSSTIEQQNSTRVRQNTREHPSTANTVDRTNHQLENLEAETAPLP
Chain of Kappa-type opioid receptor (Homo sapiens) (P41145 whole entry): as the sequence (P41145 whole entry, looked up) above
Chain of Delta-type opioid receptor (Homo sapiens) (P41143 whole entry): as the sequence (P41143 whole entry, looked up) above
Chain of Mu-type opioid receptor (Homo sapiens) (P35372 whole entry): as the sequence (P35372 whole entry, looked up) above

SMILES | Ki [4] | Ki [5] | Ki [6] | Ratio [7] | Ratio [8] | also measured
Oc1ccc2c3c1O[C@H]1c4[nH]c5c(c4C[C@@]4(O)[C@@H](C2)N(CC2CC2)CC[C@]314)C[C@@]1(O)[C@H]2Cc3ccc(O)c4c3[C@@]1(CCN2CC1CC1)[C@H]5O4 |  |  |  |  |  | Ke [1]: 4.6 nM; Ke [2]: 0.04 nM; Ke [3]: 19 nM
CC1CN(CCCc2ccccc2)C2C[C@H](N)CC1(c1cccc(O)c1)C2 (single isomer, unassigned; (+)) [listing 1 of 2 here] | 207 nM | 893 nM | 246 nM |  |  | 
CC1CN(CCCc2ccccc2)C2C[C@H](N)CC1(c1cccc(O)c1)C2 (single isomer, unassigned; (+)) [listing 2 of 2 here] |  |  |  | 0.27 | 0.23 | 
CC1CN(CCCc2ccccc2)C2C[C@H](N)CC1(c1cccc(O)c1)C2 (single isomer, unassigned; (-)) [listing 1 of 2 here] | 3.3 nM | 122 nM | 14.7 nM |  |  | 
CC1CN(CCCc2ccccc2)C2C[C@H](N)CC1(c1cccc(O)c1)C2 (single isomer, unassigned; (-)) [listing 2 of 2 here] |  |  |  | 0.1 | 0.03 | 

Source: ChEMBL document CHEMBL1135969, “Discovery of an opioid kappa receptor selective pure antagonist from a library of N-substituted 4beta-methyl-5-(3-hydroxyphenyl)morphans” (J Med Chem, 2002)
